Laboratory results taken from ChEMBL document CHEMBL4513216, “Probing the Open Global Health Chemical Diversity Library for Multistage-Active Starting Points for Next-Generation Antimalarials” (ACS Infect Dis, 2020).

Experiment: Toxicity liver stage against HepG2, at 10uM
Assay type: cell-based
Design: test concentration 10 uM, cell line HepG2-A16-CD81EGFP
Settings: human, HepG2-A16-CD81EGFP cells; read-out: INHIBITION
Summary of the method: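 Uninfected HepG2-A16-CD81EGFP cells, 3 × 10^3 per well, 1536-well, plated on prespotted compound at 10 μM final, parasite-free screening media added to match infected plates; puromycin 10 μM positive, DMSO 0.5% negative; run in parallel with 48 h PbLuc assay at 37 °C, 5% CO2; viability by CellTiter-Glo luminescence, normalized to controls.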

Structure (SMILES): CC(C)c1nn(C)c(N(C)C)c1CNCc1cccc(CN(C)C)c1
- cytotoxicity at 10 µM: -4.22%

Structure (SMILES): O=C(O)c1cc(NS(=O)(=O)c2cccc(Cl)c2F)ccc1Cl
- cytotoxicity at 10 µM: -4.92%

Structure (SMILES): COCCc1noc(CN2CC(n3nc(C)cc3C)C2)n1
- cytotoxicity at 10 µM: -1.76%

Structure (SMILES): Cc1ccc(C(=O)N2CCCC(c3[nH]ncc3S(C)(=O)=O)C2)s1 (configuration not stated)
- cytotoxicity at 10 µM: -10.6%

Structure (SMILES): CC(C)NC1CCc2[nH]c(=O)ccc2C1 (configuration not stated)
- cytotoxicity at 10 µM: 3.64%

Structure (SMILES): COc1ccc(C2(NC(=O)CCn3cncn3)CCCCC2)cc1
- cytotoxicity at 10 µM: -3.12%

Structure (SMILES): Cc1cc(C)c(CNC(=O)NCCOc2ccc3c(c2)CCC3)c(=O)[nH]1
- cytotoxicity at 10 µM: -23.3%

Structure (SMILES): CC(=O)N1CC[C@H]2OCC[C@@H](C(=O)Nc3cccnc3C)[C@H]2C1
- cytotoxicity at 10 µM: 0.0861%

Structure (SMILES): CN1CCN(C(=O)C2CCCN2c2ncnc3ccsc23)CC1 (configuration not stated)
- cytotoxicity at 10 µM: 9.19%

Structure (SMILES): CC(CCc1ccccc1F)C(=O)NS(C)(=O)=O (configuration not stated)
- cytotoxicity at 10 µM: 3.12%

Structure (SMILES): Cc1cnn(CC2CCCCN2Cc2nnc(-c3ccco3)o2)c1 (configuration not stated)
- cytotoxicity at 10 µM: -10.4%

Structure (SMILES): CC(C)CCC(=O)N1C[C@H]2CCN[C@H]2C1
- cytotoxicity at 10 µM: 2.82%

Structure (SMILES): O=C(CC(F)(F)F)N1C[C@H]2CC[C@@H](C1)N(Cc1ccccc1)C2=O
- cytotoxicity at 10 µM: 7.71%

Structure (SMILES): COc1ccc2c(c1)C(=O)N(C)C1(CCN(CC=C(C)C)CC1)N2
- cytotoxicity at 10 µM: 3.31%

Structure (SMILES): CCN(CC)S(=O)(=O)CCNC(=O)N(C)C(C)c1ccccn1 (configuration not stated)
- cytotoxicity at 10 µM: 10.6%

Structure (SMILES): COc1ccccc1-c1noc(CN2CCCC2Cn2cccn2)n1 (configuration not stated)
- cytotoxicity at 10 µM: -8.95%

Structure (SMILES): CCOc1cc(NC(=O)C2CC(=O)N(c3cccc(OC)c3)C2)ncn1 (configuration not stated)
- cytotoxicity at 10 µM: -4.31%

Structure (SMILES): CCNc1cc2c(nn1)CCN(C(=O)c1ccc3cc[nH]c3c1)C2
- cytotoxicity at 10 µM: -6.95%

Structure (SMILES): CN(Cc1ccco1)C(=O)C1CSCN1C(=O)c1cccnc1 (configuration not stated)
- cytotoxicity at 10 µM: -5.28%

Structure (SMILES): COc1ccc(-n2nnc(C(=O)NC(C)C)c2C2CC2)cc1
- cytotoxicity at 10 µM: -14.7%

Structure (SMILES): CC(C)NC(=O)NC(=O)C(C)N1CCN(C2CCN(C(C)C)CC2)CC1 (configuration not stated)
- cytotoxicity at 10 µM: -15.5%

Structure (SMILES): Cc1cccc(NCC(=O)Nc2cc(F)ccc2F)c1C(N)=O
- cytotoxicity at 10 µM: 7.53%

Structure (SMILES): Cc1ccc(Cl)cc1S(=O)(=O)NCc1cnc(N(C)C)n1C
- cytotoxicity at 10 µM: 5.17%

Structure (SMILES): CC(C)c1noc(CCCC(=O)N2CCN(Cc3cccnc3)CC2)n1
- cytotoxicity at 10 µM: -2.96%

Structure (SMILES): CN(CCc1cccs1)C(=O)Nc1cccc(S(C)(=O)=O)c1
- cytotoxicity at 10 µM: -8.77%

Structure (SMILES): CC(CNC(=O)Nc1ccc(F)cc1Br)N1CCOCC1 (configuration not stated)
- cytotoxicity at 10 µM: 9.21%

Structure (SMILES): Cc1nn(C)c2cn(C(C)C(=O)NCc3ccccn3)nc12 (configuration not stated)
- cytotoxicity at 10 µM: 11.1%

Structure (SMILES): CC(NC(=O)Cc1cccs1)(C(N)=O)c1cccc(Cl)c1 (configuration not stated)
- cytotoxicity at 10 µM: 11.3%

Structure (SMILES): CC(Cn1cccn1)NC(=O)NCc1ccc(OC2CCCC2)nc1 (configuration not stated)
- cytotoxicity at 10 µM: -12.9%

Structure (SMILES): Nc1cc(CCCNC(=O)NC2CCCC2)nn1-c1ccccc1
- cytotoxicity at 10 µM: -18.9%

Structure (SMILES): Cc1oc(-c2ccsc2)nc1CC(=O)NCC(C)(C)CN(C)C
- cytotoxicity at 10 µM: -5.81%

Structure (SMILES): CC(NC(=O)Cc1ccccc1F)(C(N)=O)c1cccc(Cl)c1 (configuration not stated)
- cytotoxicity at 10 µM: 17.6%

Structure (SMILES): COCCN(CC(N)=O)CC1CCCN(C2Cc3ccccc3C2)C1 (configuration not stated)
- cytotoxicity at 10 µM: -3.01%

Structure (SMILES): COCCn1cc(NC(=O)NCC(c2cccc(F)c2)N(C)C)cn1 (configuration not stated)
- cytotoxicity at 10 µM: -5.6%

Structure (SMILES): CNC(=O)N1CCC(NC(=O)c2cnn(C)c2)CC1
- cytotoxicity at 10 µM: -1.35%

Structure (SMILES): COc1ccc(OCC(=O)NC(C)c2ccc(F)cc2)c(C(=O)O)c1 (configuration not stated)
- cytotoxicity at 10 µM: 2.89%

Structure (SMILES): Cc1ccc(NC(=O)c2ccc(CC3CC(=O)NC3=O)cc2)cc1O (configuration not stated)
- cytotoxicity at 10 µM: 4.99%

Structure (SMILES): COc1cc(OC)cc(-n2ccnc2-c2cc3n(n2)CCNC3)c1
- cytotoxicity at 10 µM: -12.2%

Structure (SMILES): COCC(=O)N1CCCC1c1nc(O)cc(C(C)C)n1 (configuration not stated)
- cytotoxicity at 10 µM: -15.5%

Structure (SMILES): N#Cc1ccc(CN2CCCN(CCCn3cncn3)CC2)cc1
- cytotoxicity at 10 µM: -2.89%

Structure (SMILES): COc1cccn(C(C)C(=O)NC2CCCC2)c1=O (configuration not stated)
- cytotoxicity at 10 µM: 5.32%

Structure (SMILES): CCOc1ccc(CNC(=O)N(C)Cc2ncnn2C)cc1C
- cytotoxicity at 10 µM: -16%

Structure (SMILES): c1ccc(-n2ccc(CN3CCCC(Cn4cncn4)C3)n2)cc1 (configuration not stated)
- cytotoxicity at 10 µM: -16%

Structure (SMILES): O=C(CS(=O)(=O)Cc1ccc(F)cc1)NC1CCCCNC1=O (configuration not stated)
- cytotoxicity at 10 µM: -0.252%

Structure (SMILES): CC(=O)NCc1ccc(C(=O)NC2CCc3nc(C)cn3C2)o1 (configuration not stated)
- cytotoxicity at 10 µM: -3.81%

Structure (SMILES): COc1cccc(S(=O)(=O)CCN2CCN(CC(F)F)CC2)c1
- cytotoxicity at 10 µM: -3.96%

Structure (SMILES): CO[C@H]1CCN(C(=O)Cc2ccc(F)cc2)[C@H]1Cc1ccncc1
- cytotoxicity at 10 µM: 5.55%

Structure (SMILES): Cc1ccc(N2C[C@@H]3OCCN(CC4CC4)[C@@H]3C2)nn1
- cytotoxicity at 10 µM: 3.59%

Structure (SMILES): O=C(c1ccco1)N1CCCC2(CN(Cc3cccs3)CCO2)C1 (configuration not stated)
- cytotoxicity at 10 µM: -2.3%

Structure (SMILES): Cc1ccc2c(c1)c(CNC(=O)C1CCCN(CC(N)=O)C1)nn2C (configuration not stated)
- cytotoxicity at 10 µM: -17.9%

Structure (SMILES): CNC(=O)[C@@H]1[C@@H](OC(=O)Nc2ccccc2)C(=O)N(C)C12CCNCC2
- cytotoxicity at 10 µM: 6.38%

Structure (SMILES): CC(Nc1ncnc2c1CCNCC2)c1nc2c(s1)CCCC2 (configuration not stated)
- cytotoxicity at 10 µM: 1.28%

Structure (SMILES): Cc1cc(C)c2c(N3CCC(C(=O)N4CCOCC4)CC3)ncnc2n1
- cytotoxicity at 10 µM: -11.1%

Structure (SMILES): COCc1nc(CNC2CCCC(C)(C)C2)no1 (configuration not stated)
- cytotoxicity at 10 µM: 2.55%

Structure (SMILES): CCCN(Cc1nccn1C)C(=O)c1cnn[nH]1
- cytotoxicity at 10 µM: -1.21%

Structure (SMILES): Cc1nn(C)c(C)c1C(C)NC(=O)c1cc(CN2CCC(O)CC2)on1 (configuration not stated)
- cytotoxicity at 10 µM: 0.894%

Structure (SMILES): CC(NC(=O)CCC(C)(C)C)C(=O)Nc1ccc(-n2cncn2)cc1 (configuration not stated)
- cytotoxicity at 10 µM: -3.46%

Structure (SMILES): Cc1cc(S(C)(=O)=O)c(C)c(S(=O)(=O)NCC2CCC2)c1
- cytotoxicity at 10 µM: 16.3%

Structure (SMILES): CCCn1ncc(C(=O)NCc2n[nH]c3c2CCCCC3)c1C
- cytotoxicity at 10 µM: 8.72%

Structure (SMILES): Cc1nc(NCCSc2cnn[nH]2)c2cccnc2n1
- cytotoxicity at 10 µM: 2.98%

Structure (SMILES): Cc1ccc(C(=O)NCCC(C)C)cc1NS(C)(=O)=O
- cytotoxicity at 10 µM: 10.9%

Structure (SMILES): CC(C)N1CCOCC2(CN(Cc3nccs3)CCO2)C1 (configuration not stated)
- cytotoxicity at 10 µM: -0.653%

Structure (SMILES): O=C(NCC1CC1)c1n[nH]c2c1CNCC2
- cytotoxicity at 10 µM: 4.14%

Structure (SMILES): CC(C)N(C(=O)c1csc(-c2ccoc2)n1)C1CCOCC1
- cytotoxicity at 10 µM: -1.18%

Structure (SMILES): Cn1cc(CCCNC(=O)NCC(O)c2ccsc2)cn1 (configuration not stated)
- cytotoxicity at 10 µM: -5.4%

Structure (SMILES): COc1ccc(OCC(=O)NC(C)c2ccccc2)c(C(=O)O)c1 (configuration not stated)
- cytotoxicity at 10 µM: 2.4%

Structure (SMILES): Cc1sc(Oc2ccccc2Cl)nc1C(=O)O
- cytotoxicity at 10 µM: 1.95%

Structure (SMILES): COC(=O)C(C)(C)S(=O)(=O)c1ccc(Br)cc1
- cytotoxicity at 10 µM: 5.25%

Structure (SMILES): O[C@@H]1CC(CNCc2ccc(F)cc2)(COc2cccnc2)C[C@@H]1O (some centres not stated)
- cytotoxicity at 10 µM: -10.8%

Structure (SMILES): CCN(C(=O)CN(C)C(c1cccc(F)c1)c1ccccn1)C1CC1 (configuration not stated)
- cytotoxicity at 10 µM: -8.65%

Structure (SMILES): COCCN1CCOCC2(CCCN(Cc3cccc(F)c3)C2)C1 (configuration not stated)
- cytotoxicity at 10 µM: 0.346%

Structure (SMILES): O=C(c1ccnn1-c1ccc2ccccn12)N1CCOCC1
- cytotoxicity at 10 µM: -108%

Structure (SMILES): CN(Cc1cn2c(n1)CN(C(N)=O)CC2)Cc1ccco1
- cytotoxicity at 10 µM: -5.67%

Structure (SMILES): COCc1nn(Cc2ccc(Br)s2)c(=O)o1
- cytotoxicity at 10 µM: 1.99%

Structure (SMILES): Cn1cc(C[C@H]2[C@@H](O)CCN2C(=O)C2CC=CC2)cn1
- cytotoxicity at 10 µM: 5.6%

Structure (SMILES): CC(=O)NC(C)(C)c1noc(C2(C#N)CCCCC2)n1
- cytotoxicity at 10 µM: 7.57%

Structure (SMILES): CCc1noc(CS(=O)(=O)c2cccc(OC)c2)n1
- cytotoxicity at 10 µM: 6.7%

Structure (SMILES): CC(C)CC(O)C1CCN(C(=O)c2ccc(C(C)C)[nH]c2=O)CC1 (configuration not stated)
- cytotoxicity at 10 µM: 3.25%

Structure (SMILES): O=C(CN(Cc1cccs1)c1ccc(F)cc1)NC1CCOCC1
- cytotoxicity at 10 µM: 13.5%

Structure (SMILES): CC(NC(=O)Nc1cccnc1N1CCCC1)c1ccn(C)c1 (configuration not stated)
- cytotoxicity at 10 µM: -24.6%

Structure (SMILES): CC(C)(C)c1nnc(CN2CCC(c3cc4ccccc4[nH]3)CC2)o1
- cytotoxicity at 10 µM: 24.3%

Structure (SMILES): O=C(c1ccc2nncn2c1)N1CCSC2(CCCCC2)C1
- cytotoxicity at 10 µM: -5.32%
